Experimental data reported in paper PMC4674087 (ChemMedChem, 2015).
Values after ≈ are worked out from the molar mass of the structure shown. Values joined by “and” are separate entries in the source; they are usually repeats but may differ in a detail not shown here. Equal values may be shown once.

How the values were obtained:
[1] = system: mitochondrial permeability transition pore (mtPTP); assay: Calcium retention capacity; format: biochemical, mouse; details: for CRC/CRC0: at 1.56 µM, average ±SEM, n≥3
[2] = system: mitochondrial permeability transition pore (mtPTP); assay: Mitochondrial swelling assay; format: biochemical, mouse; details: for EC50: read-out: mitochondrial swelling EC50, isolated mouse liver mitochondria
[3] = target: human norepinephrine transporter (NET) (Homo sapiens, UniProt P23975); assay: Eurofins LeadProfilingScreen panel; format: binding; details: read-out: inhibition of human norepinephrine transporter (NET)
Sequence of human norepinephrine transporter (NET) (P23975 whole entry): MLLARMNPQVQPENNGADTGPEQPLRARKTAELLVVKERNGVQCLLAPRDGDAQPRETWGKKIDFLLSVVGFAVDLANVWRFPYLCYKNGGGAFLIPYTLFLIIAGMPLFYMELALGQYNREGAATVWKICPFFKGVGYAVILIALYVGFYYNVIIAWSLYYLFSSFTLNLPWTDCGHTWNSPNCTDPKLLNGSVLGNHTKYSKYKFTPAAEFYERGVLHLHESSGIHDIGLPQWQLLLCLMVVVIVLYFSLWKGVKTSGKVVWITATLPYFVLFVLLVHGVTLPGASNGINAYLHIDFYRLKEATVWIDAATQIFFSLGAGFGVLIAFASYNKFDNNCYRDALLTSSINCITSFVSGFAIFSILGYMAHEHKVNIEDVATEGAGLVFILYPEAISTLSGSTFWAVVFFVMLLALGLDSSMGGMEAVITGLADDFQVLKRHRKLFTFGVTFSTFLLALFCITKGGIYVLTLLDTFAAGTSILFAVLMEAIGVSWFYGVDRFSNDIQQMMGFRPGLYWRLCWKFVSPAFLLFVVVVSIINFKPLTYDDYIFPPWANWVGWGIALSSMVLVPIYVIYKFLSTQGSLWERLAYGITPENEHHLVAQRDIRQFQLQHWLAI

[4] = system: exon 9 col6a1 morphant zebrafish; assay: Zebrafish ColVI myopathy model, muscle birefringence; format: in vivo; details: 48 hpf; 5 and 10 µM in fish water, added at 21 hpf; ANOVA p < 0.05
[5] = system: isolated mouse liver mitochondria; assay: Oxygen consumption of isolated mouse liver mitochondria; format: biochemical
Aqueous solubility = format: physicochemical; details: PBS
Plasma stability, mouse = format: in vitro ADME
human mtPTP = assay: CRC of HeLa cells; format: cell-based
[6] = Plasma protein binding, mouse; format: in vitro ADME
[7] = system: exon 9 col6a1 morphant zebrafish; assay: Zebrafish ColVI myopathy model, motor activity; format: in vivo; details: 5 and 10 µM in fish water, added at 21 hpf
Plasma stability, human = format: in vitro ADME
[8] = system: other 66 targets in the panel (GPCRs, ion channels, transporters); assay: Eurofins LeadProfilingScreen panel, remaining targets; format: binding; details: 10 µM
[9] = Microsomal stability, human liver microsomes; format: in vitro ADME
[10] = system: mitochondrial permeability transition pore (mtPTP); assay: Chemical activation of mtPTP; format: biochemical, mouse; details: 1.56 µM; 10 µM Ca2+ plus PhAsO, diamide, Cu(OP)2 or NEM
HeLa cells [11] = assay: HeLa cell viability assay; format: cell-based, human; details: 24 h, CsH or verapamil present
Outline: (§1)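 HeLa cells are grown in DMEM with 10% FBS at 37 °C and 5% CO2, seeded at 1×10^4 per well, and left to adhere for 6 h. They are then exposed for 24 h to a range of test compound concentrations or 1% DMSO vehicle, with 20 µM verapamil or 2 µg/mL CsH present. Relative viable cell number is read with the CellTiter 96 Aqueous One kit.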

[12] = HeLa cell viability assay; format: cell-based, human; details: human, HeLa cells, with verapamil (20 µM) or CsH (2 µg/mL)
Outline: as §1

[13] = Plasma protein binding, human; format: in vitro ADME
[14] = Microsomal stability, mouse liver microsomes; format: in vitro ADME
HeLa cells [15] = assay: Oxygen consumption of HeLa cells; format: cell-based, human; details: CsH present
Outline: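 HeLa monolayers are seeded at 3×10^4 per well in DMEM and cultured for 24 h. Medium is replaced by serum- and antibiotic-free unbuffered DMEM (pH 7.4) containing 2 µg/mL CsH or 20 µM verapamil. Oxygen consumption is measured on a Seahorse XF24 with sequential additions, and protein per well is quantified by BCA afterwards. Results are mean ± SD of a representative experiment, repeated four times.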

adenosine A3 = target: T1, adenosine A3 (Homo sapiens, UniProt P0DMS8); assay: Eurofins LeadProfilingScreen panel; format: binding; details: read-out: inhibition of adenosine A3
T1 sequence (P0DMS8 1-318): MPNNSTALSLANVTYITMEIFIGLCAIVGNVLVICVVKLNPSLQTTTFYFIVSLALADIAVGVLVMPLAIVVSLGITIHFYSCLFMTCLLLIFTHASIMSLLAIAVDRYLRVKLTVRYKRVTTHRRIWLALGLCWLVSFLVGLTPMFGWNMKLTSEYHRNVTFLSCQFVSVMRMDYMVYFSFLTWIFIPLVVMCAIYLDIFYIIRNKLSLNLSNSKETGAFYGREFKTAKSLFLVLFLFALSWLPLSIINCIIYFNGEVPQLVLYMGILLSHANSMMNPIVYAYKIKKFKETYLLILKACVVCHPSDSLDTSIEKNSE

[16] = isolated mouse liver mitochondria

Cc1ccc(Cl)cc1NC(=O)c1cc(-c2ccc(F)c(O)c2)on1 [Compound 63, N-(5-Chloro-2-methylphenyl)-5-(4-fluoro-3-hydroxyphenyl)isoxazole-3-carboxamide]
CRC/CRC0 [1, 16]: 15.21±1.26 and 15.2 −1.3

COc1cc(NC(=O)c2cc(-c3cccc(O)c3)on2)cc(OC)c1OC [Compound 1, 5-(3-hydroxyphenyl)-N-(3,4,5-trimethoxyphenyl)isoxazole-3-carboxamide]
CRC/CRC0 [1, 16]: 1.18 −0.06

Cc1c(Cl)cccc1NC(=O)c1cc(-c2ccc(F)c(O)c2)on1 [Compound 60, N-(3-Chloro-2-methylphenyl)-5-(4-fluoro-3-hydroxyphenyl)isoxazole-3-carboxamide]
mtPTP opening (swelling) induced by 50 µM Ca2+ load ([2]; 1.56 µM compound): abolished | inhibition at 10 µM [3]: 79% | muscle birefringence (structural muscle defects) [4]: significant recovery of muscle defects | respiratory control ratios, FCCP-stimulated and oligomycin-insensitive respiration [5]: No statistically significant differences | Aqueous solubility (Aqueous solubility; pH 7.4): 16.1 µM | solubility (Aqueous solubility; pH 7.4, aqueous buffer, Aqueous solubility): 16 µM (≈ 5.55 µg/mL) | half-life (Plasma stability, mouse): < 30 min | CRC after treatment of intact HeLa cells, wash, then permeabilization (human mtPTP; 1.56 µM, 30 min): effective following treatment of intact human cells | CRC ratios of permeabilized HeLa cells (human mtPTP; increasing concentrations of 60): increased CRC ratios | fraction unbound [6]: < 0.01 | recovery [6]: 0% | motor function (spontaneous coiling events, touch-evoked response) [7]: dramatic improvement in motor function | half-life (Plasma stability, human): > 120 min | inhibition of the other 66 targets in the panel [8]: ≤ 43% | Ca2+ load required for mtPTP opening ([1]; 1.56 µM compound, 20 µM Ca2+ pulses, solvent control 80): ~ 960 nmol (mg protein)^−1 | CRC/CRC0 [1, 16]: 12.14±0.55 and 12.1 −0.6 | compound-to-solvent CRC ratio reached on augmenting the concentration ([1]; concentration-response, Figure 4D trace a): 15 | maximum CRC ratio relative to CsA-treated mitochondria [1, 16]: ~ 3 fold | effect on CRC in combination with 2 µM CsA ([1]; various concentrations of 60 plus 2 µM CsA): synergistic | half-life [9]: > 60 min | microsomal CLint [9]: < 116 µL/min/mg | mtPTP transition from closed to open after chemical activators [10]: prevented | concentration up to which not cytotoxic (HeLa cells [11]): 12.50 µM | CC50 at 24 h [12]: 39.5 ± 4.65 µM | fraction unbound [13]: 0.11 | recovery [13]: 76% | half-life [14]: < 15 min | microsomal CLint [14]: > 462 µL/min/mg | FCCP-stimulated and oligomycin-insensitive respiration (HeLa cells [15]): No statistically significant differences | inhibition at 10 µM (adenosine A3): 51%

COc1ccc(-c2cc(C(=O)Nc3cc(Cl)ccc3C)no2)cc1O [Compound 46, N-(5-Chloro-2-methylphenyl)-5-(3-hydroxy-4-methoxyphenyl)isoxazole-3-carboxamide]
EC50 [2]: 0.0076 nM | CRC/CRC0 [1, 16]: 10.02±0.34 | CC50 at 24 h [12]: > 50 µM

COc1ccc(-c2cc(C(=O)Nc3cc(Cl)cnc3C)no2)cc1O [Compound 54, N-(5-Chloro-2-methylpyridin-3-yl)-5-(3-hydroxy-4-methoxyphenyl)isoxazole-3-carboxamide]
EC50 [2]: 10 nM | CRC/CRC0 [1, 16]: 10.10±1.14 and 10.1 −1.1 | CC50 at 24 h [12]: > 50 µM
